Active and inactive are the calls of the source.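 Rule for the calls: active = calcium signal ratio cut to more than 3 SD under the fully stimulated control mean yet still positive, in both repeats and the primary screen; inactive = the rest.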
The compounds below were run against Short transient receptor potential channel 4 (Mus musculus) (UniProt Q9QUQ5) (assay: blockers of DAMGO-evoked TRPC4 calcium flux – cell-based, second round, Fluo4, HEK293 TRPC4beta/mu-opioid, 1 µM, confirmation (AID 2637)). Details: at 1 µM.
How it was run: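 Test system: HEK293 stable line co-expressing TRPC4beta and mu-opioid receptor | Probe or stimulus: Sequential submaximal then maximal DAMGO stimulation | Dosing: 1 µM single point | Timing: Fluo4 loading 45 min at room temperature, compound 110 s | Signal: Fluo4 calcium fluorescence, kinetic real-time read after baseline | Controls: ECmax and compound-free wells | Repeats: Duplicates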

Chain of Short transient receptor potential channel 4 (Mus musculus) (Q9QUQ5 whole entry, looked up): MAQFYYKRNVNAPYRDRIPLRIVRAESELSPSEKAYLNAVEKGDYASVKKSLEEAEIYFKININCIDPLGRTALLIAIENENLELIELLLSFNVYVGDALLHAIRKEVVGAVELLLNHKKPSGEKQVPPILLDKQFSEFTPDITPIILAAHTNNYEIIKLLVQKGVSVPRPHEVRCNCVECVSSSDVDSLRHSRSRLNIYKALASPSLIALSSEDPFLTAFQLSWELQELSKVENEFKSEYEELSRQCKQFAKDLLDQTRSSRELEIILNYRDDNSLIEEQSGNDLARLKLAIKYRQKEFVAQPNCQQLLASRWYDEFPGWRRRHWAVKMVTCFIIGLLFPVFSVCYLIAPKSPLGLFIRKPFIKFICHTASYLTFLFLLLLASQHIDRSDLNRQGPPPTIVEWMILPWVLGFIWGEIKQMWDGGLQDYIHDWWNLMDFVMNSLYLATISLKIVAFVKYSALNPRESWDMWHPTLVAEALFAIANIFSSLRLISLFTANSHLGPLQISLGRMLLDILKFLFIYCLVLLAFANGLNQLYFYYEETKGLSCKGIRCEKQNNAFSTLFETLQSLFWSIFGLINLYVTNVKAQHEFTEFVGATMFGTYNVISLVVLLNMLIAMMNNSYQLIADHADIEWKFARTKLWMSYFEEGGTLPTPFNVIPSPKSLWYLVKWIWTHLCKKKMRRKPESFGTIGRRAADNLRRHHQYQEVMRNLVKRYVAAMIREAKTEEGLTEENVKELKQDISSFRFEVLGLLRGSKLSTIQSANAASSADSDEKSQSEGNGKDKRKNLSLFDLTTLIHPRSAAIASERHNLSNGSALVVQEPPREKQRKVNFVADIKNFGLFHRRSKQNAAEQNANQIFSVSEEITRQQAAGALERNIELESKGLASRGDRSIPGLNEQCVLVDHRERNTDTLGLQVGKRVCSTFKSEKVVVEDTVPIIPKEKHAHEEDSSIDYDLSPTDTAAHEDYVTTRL

outcome, inactive:
Cc1cc(-c2ccc(C)c(S(=O)(=O)NCCCN(Cc3ccccc3)C(C)C)c2)on1
CCc1nc(NCCc2ccccn2)c2nnn(Cc3ccccc3F)c2n1
Cc1sc2ncnc(NCC(C)(C)N3CCOCC3)c2c1C
Cc1ccc(N2CCN(c3ccc(NCc4nc5ccccc5n4C)cc3)CC2)cc1
COc1ccc(C(CNC(=O)CN2C(=O)NC3(CCCC3)C2=O)N(C)C)cc1 (stereo not given)
Cc1cccc(NC(=S)NCC(c2cccnc2)N(C)C)c1C (stereo not given)
Cc1ccccc1OCC(=O)NNC(=S)NC(=O)c1ccco1
Cc1ccc(Sc2cc(C(=O)NCCN(C)C)c3ccccc3n2)cc1
O=C(O)c1ccc(-c2ccc(/C=c3/sc4nc5ccccc5n4c3=O)o2)cc1Cl
Cc1ccccc1C(=O)NNC(=S)NC(=O)c1ccccc1
CN(C)C(CNC(=O)c1ccc2ccccc2n1)c1ccccc1 (stereo not given)
Cc1cc(NC(=O)CN2CCc3ccccc3C2)nc2c1c(=O)oc1ccccc12
Cn1c(CN2CCN(c3cccc(Cl)c3)CC2)nc2ccccc21
CN(C)C(CNC(=O)c1cnc(Cl)c(Cl)c1)c1ccccc1 (stereo not given)
Cc1ccc(Cl)cc1NC(=O)CNCC(c1ccccc1)N(C)C (stereo not given)
CN(C)CCCN(C(=O)c1ccc(S(=O)(=O)N2CCOCC2)cc1)c1nc2ccc(F)cc2s1
CN(C)CCN(C(=O)c1cccc2ccccc12)c1nc2cc3c(cc2s1)OCO3
Cc1ccc2c(C)c(C(=O)N(Cc3cccs3)C3CCS(=O)(=O)C3)oc2c1 (stereo not given)
CCN1CCN(c2c(Cl)cccc2NC(=O)c2ccc3nsnc3c2)CC1
O=C(C1CCCN(Cc2ccncc2)C1)N1CCc2ccccc2C1 (stereo not given)
CCN(c1ccccc1)S(=O)(=O)c1ccc(C(=O)N(CCCN(C)C)c2nc3cc4c(cc3s2)OCO4)cc1
CC1CCCN(CCCNC(=O)c2ccc3c(c2)N(Cc2ccccc2F)C(=O)c2ccccc2S3(=O)=O)C1 (stereo not given)
O=C(Nc1nnc(-c2ccccc2Cl)o1)c1nc2ccccc2s1
COc1ccc(C(=O)NC(=S)NNC(=O)CCc2ccccc2)cc1
Cc1cc(-c2nn(-c3ccccc3F)cc2CNCCc2cnc[nH]2)c(C)s1
Cc1ccc(C(=O)NC(=S)NNC(=O)c2ccccc2)cc1
Cc1csc2c(N3CCN(C(=O)NC(C)(C)C)CC3)ncnc12
COC(=O)[C@@]1(Cc2ccc(F)cc2)[C@H]2c3cc(C(=O)N(C)C)n(CCc4ccccn4)c3C[C@H]2CN1C(=O)c1ccccc1
CN(CCc1ccccn1)C(=O)CC1C(=O)NCCN1Cc1ccccc1C(F)(F)F (stereo not given)
COc1cc(/C=C/C(=O)c2ccc3c(c2)OCO3)cc(Cl)c1O
CCn1c(N2CCN(C(=O)Nc3ccc(F)cc3)CC2)nc2ccccc21
O=S(=O)(c1ccccc1)c1nnn2c1nc(NC1CCN(Cc3ccccc3)CC1)c1cc(Cl)ccc12
CCOC(=O)c1oc2ccc(OC)cc2c1NC(=O)CN1CCN(C)CC1
C=CCn1c(CCNC(=O)C(C)(C)C)nc2ccccc21
CCOC(=O)C1(CCOc2ccccc2)CCN(Cc2ccc3c(c2)OCCO3)CC1
Cc1cc(C)n(-c2nc(SCCN(C)C)c3c4c(sc3n2)CCCC4)n1
COc1cc(OC)cc(C(=O)NC2CCCN(Cc3ccc(Cl)cc3)C2)c1 (stereo not given)
CN(C)C(CNC(=O)CCc1c[nH]c2ccccc12)c1ccccc1 (stereo not given)
CCCCN(CC)CCCNC(=O)Cn1nc(Cc2ccncc2)c2ccccc2c1=O
COC(=O)C1=C(C)N(Cc2ccccc2)C(=NCCc2ccccn2)N[C@H]1c1cccc(F)c1
